In ChEMBL document CHEMBL1152893, “Synthesis and in vitro trichomonicidal, giardicidal and amebicidal activity of N-acetamide(sulfonamide)-2-methyl-4-nitro-1H-imidazoles” (Eur J Med Chem, 2009):

What was measured:
Trichomonas vaginalis [1] = experiment: Antiparasitic activity against Trichomonas vaginalis GT3 trophozoites after 48 hrs by […]; type: functional, organism-based; details: GT3, 48 h
In short: (§1)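 Axenic trophozoites grown in modified TYI-S-33 with 10% calf serum and bovine bile; exposed 48 h at 37 °C to increasing compound concentrations, DMSO as negative control. Then washed, subcultured 48 h in fresh drug-free medium and counted. IC50 by Probit analysis; triplicate, repeated at least twice.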

[2] = Selectivity index, ratio of CC50 for MDCK cells to IC50 for Giardia intestinalis IMSS:0696 trophozoites; type: functional
[3] = Selectivity index, ratio of CC50 for MDCK cells to IC50 for Entamoeba histolytica HM-1:IMSS trophozoites; type: functional
[4] = Cytotoxicity against MDCK cells after 72 hrs by MTT assay; type: cell-based, Canis lupus familiaris; details: dog
In short: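 MDCK cells in DMEM with 10% FBS and penicillin/streptomycin, 37 °C, 5% CO2. 1.5×10⁴ cells/well seeded; above 80% confluence, medium replaced and compounds added from 6.25 upward, DMSO final 0.05%. After 72 h, MTT added for 4 h at 37 °C. Formazan dissolved in acidified isopropanol (0.4 N HCl), OD 540 nm; untreated cells as negative control; CC50 calculated.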

Giardia intestinalis [5] = experiment: Antiparasitic activity against Giardia intestinalis IMSS:0696 trophozoites after 48 hrs by […]; type: functional, organism-based; details: Giardia duodenalis, IMSS:0696, 48 h; in short: as §1
Entamoeba histolytica [6] = experiment: Amebicidal activity against Entamoeba histolytica HM-1:IMSS trophozoites after 48 hrs by […]; type: functional, organism-based; in short: as §1
[7] = Selectivity index, ratio of CC50 for MDCK cells to IC50 for Trichomonas vaginalis GT3 trophozoites; type: functional
Trichomonas vaginalis [8] = experiment: Ratio of 2-methyl-4(5)-nitroimidazole IC50 to compound IC50 for Trichomonas vaginalis GT3 trophozoites; type: functional
Trichomonas vaginalis [9] = experiment: Ratio of Benznidazole IC50 to compound IC50 for Trichomonas vaginalis GT3 trophozoites; type: functional
Entamoeba histolytica [10] = experiment: Ratio of 2-methyl-4(5)-nitroimidazole IC50 to compound IC50 for Entamoeba histolytica HM-1:IMSS trophozoites; type: functional
Giardia intestinalis [11] = experiment: Ratio of Benznidazole IC50 to compound IC50 for Giardia intestinalis IMSS:0696 trophozoites; type: functional, Giardia duodenalis
Giardia intestinalis [12] = experiment: Ratio of 2-methyl-4(5)-nitroimidazole IC50 to compound IC50 for Giardia intestinalis IMSS:0696 trophozoites; type: functional, Giardia duodenalis

| IC50 (Trichomonas vaginalis [1]) | IC50 (Giardia intestinalis [5]) | SMILES | Ratio CC50/IC50 [2] | Ratio CC50/IC50 [3] | CC50 at 72 h [4] | IC50 (Entamoeba histolytica [6]) | Ratio CC50/IC50 [7] | Ratio IC50 (Trichomonas vaginalis [8]) | Ratio IC50 (Trichomonas vaginalis [9]) | Ratio IC50 (Entamoeba histolytica [10]) | Ratio IC50 (Giardia intestinalis [11]) | Ratio IC50 (Giardia intestinalis [12]) |
| --- | --- | --- | --- | --- | --- | --- | --- | --- | --- | --- | --- | --- |
| 24.6 µM | 49.1 µM | Cc1nc([N+](=O)[O-])cn1CC(=O)Nc1ccccc1 | 23 | 43 | 1140 µM | 26.6 µM | 46 | – | – | – | – | – |
| 37 µM | 22 µM | Cc1nc([N+](=O)[O-])cn1CC(=O)Nc1c(Cl)cccc1Cl | 18 | 16 | 396 µM | 25.3 µM | 11 | – | – | – | – | – |
| 12.5 µM | 12 µM | Cc1nc([N+](=O)[O-])cn1S(=O)(=O)c1ccccc1 | 106 | 188 | 1270 µM | 6.74 µM | 101 | – | – | – | – | – |
| 7.98 µM | 17.7 µM | Cc1nc([N+](=O)[O-])cn1CC(=O)NCc1ccccc1 | 4 | 20 | 77.5 µM | 3.96 µM | 10 | 5 | 2 | 2 | – | – |
| 11.5 µM | 10.6 µM | Cc1nc([N+](=O)[O-])cn1S(=O)(=O)c1ccc(F)cc1 | 77 | 183 | 813 µM | 4.44 µM | 71 | – | – | – | – | – |
| 9.18 µM | 16 µM | Cc1nc([N+](=O)[O-])cn1CC(=O)Nc1ccc(Cl)cc1 | 40 | 35 | 642 µM | 18.1 µM | 70 | 5 | 2 | – | – | – |
| 5.61 µM | 21 µM | Cc1nc([N+](=O)[O-])cn1CC(=O)Nc1ccc(F)cc1 | 39 | 74 | 828 µM | 11.2 µM | 148 | 6 | 3 | – | – | – |
| 8.73 µM | 20.2 µM | CC(=O)Nc1ccc(S(=O)(=O)n2cc([N+](=O)[O-])nc2C)cc1 | 51 | 265 | 1030 µM | 3.89 µM | 118 | – | – | 2 | – | – |
| 2.93 µM | 7.5 µM | Cc1nc([N+](=O)[O-])cn1S(=O)(=O)c1ccc([N+](=O)[O-])cc1 | 82 | 84 | 611 µM | 7.28 µM | 209 | 14 | 6 | – | 2 | 2 |
| 9.96 µM | 14 µM | Cc1ccc(S(=O)(=O)n2cc([N+](=O)[O-])nc2C)cc1 | 71 | 278 | 988 µM | 3.55 µM | 99 | – | – | 2 | – | – |
| 8.41 µM | 6.55 µM | COc1ccc(S(=O)(=O)n2cc([N+](=O)[O-])nc2C)cc1 | 49 | 38 | 321 µM | 8.56 µM | 38 | – | – | – | 2 | 2 |
| 7.62 µM | 15.3 µM | Cc1nc([N+](=O)[O-])cn1S(=O)(=O)c1ccc(Cl)cc1 | 38 | 144 | 578 µM | 4.03 µM | 76 | – | – | – | – | – |
| 6.63 µM | 15.4 µM | Cc1nc([N+](=O)[O-])cn1CC(=O)Nc1ccc([N+](=O)[O-])cc1 | 52 | 52 | 798 µM | 15.3 µM | 120 | – | – | – | – | – |
| 14.2 µM | 11.2 µM | Cc1nc([N+](=O)[O-])cn1CC(=O)Nc1ccc(C#N)cc1 | 60 | 16 | 672 µM | 41.2 µM | 47 | 3 | – | – | 2 | – |
| 67.4 µM | 37.6 µM | Cc1nc([N+](=O)[O-])cn1CC(=O)Nc1cccc(C(F)(F)F)c1 | 12 | 15 | 435 µM | 29.1 µM | 6 | – | – | – | – | – |
| 18.6 µM | 22.6 µM | O=C(Cn1ccnc1[N+](=O)[O-])NCc1ccccc1 [BENZNIDAZOLE] | – | – | – | 4.27 µM | – | – | – | – | – | – |
| 0.29 µM | 5.36 µM | Cc1ncc([N+](=O)[O-])n1CCO [METRONIDAZOLE] | – | – | 68 µM | – | – | – | – | – | – | – |
